Test results taken from article PMC3102533 (ChemMedChem, 2009).

Biological target: T1, recombinant Lyp (Homo sapiens, UniProt Q9Y2R2)
T1 sequence (Q9Y2R2 2-309): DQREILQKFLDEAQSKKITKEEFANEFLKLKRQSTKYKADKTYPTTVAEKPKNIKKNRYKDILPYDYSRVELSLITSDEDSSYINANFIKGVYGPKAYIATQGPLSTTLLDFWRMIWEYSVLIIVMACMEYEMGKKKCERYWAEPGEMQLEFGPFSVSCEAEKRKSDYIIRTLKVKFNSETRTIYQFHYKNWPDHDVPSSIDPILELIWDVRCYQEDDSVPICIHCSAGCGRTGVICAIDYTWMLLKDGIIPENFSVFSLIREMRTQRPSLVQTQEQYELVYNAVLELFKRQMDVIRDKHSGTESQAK
Assay: Lyp enzymatic assay, IC50 measurements
Type: biochemical
Conditions: compared with compound 7 (analogue lacks the nitro group)
How it was run: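 GST-fused Lyp catalytic domain (residues 2–309) was expressed in E. coli BL21 DE3 and purified by glutathione affinity and Superdex S-200. DiFMUP hydrolysis was measured at 48 μM substrate (Km) and 30°C in 20 mM Bis-Tris pH 6.0 (ionic strength 20 mM, NaCl) with 1 mM DTT, 1% PEG 8000 and 5% DMSO. Initial rates were read at ex 360/em 460 nm and corrected with a no-enzyme control. IC50 came from fitting relative activity against inhibitor concentration.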

fold less inhibitory activity against Lyp: 157 fold
SMILES: O=C(Nc1ccc(I)cc1C(=O)O)c1ccccc1 [2-benzamido-5-iodobenzoic acid]
